Experimental data: ChEMBL document CHEMBL4177755, “Combating Drug-Resistant Fungi with Novel Imperfectly Amphipathic Palindromic Peptides” (J Med Chem, 2018)

Key:
Candida albicans [1] = experiment: Fungicidal activity against Candida albicans 14936 after 96 hrs; assay type: functional; details: Candida albicans, 14936, 96 h; read-out: MFC99.9
Outline: (§1)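 After the 48 h, 28 °C broth microdilution in MOPS-buffered RPMI 1640 (inoculum (0.5−1) × 10^3 CFU/mL), 50 μL from each well was plated on YM agar for a further 48 h at 28 °C. MFC is the lowest concentration killing at least 99.9% of cells. Triplicate, three biological replicates.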

Candida tropicalis [2] = experiment: Antifungal activity against Candida tropicalis cgmcc 2.1975 after 48 hrs by broth microdilution method; assay type: functional; details: cgmcc 2.1975, 48 h
Outline: (§2)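 Modified CLSI M27-A2 broth microdilution. Yeast were suspended in MOPS-buffered RPMI 1640 at a final (0.5−1) × 10^3 CFU/mL and mixed 1:1 with peptide serially diluted in 0.2% BSA. Plates were incubated 48 h at 28 °C and read at A492. MIC is the lowest concentration giving 95% inhibition. Run in triplicate with three biological replicates.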

Candida albicans [3] = experiment: Antifungal activity against Candida albicans SP3876 after 48 hrs by broth microdilution method; assay type: functional; details: SP3876, 48 h
Outline: (§3)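 Modified CLSI M27-A2 broth microdilution. Yeast at (0.5−1) × 10^3 CFU/mL in MOPS-buffered RPMI 1640 was mixed 1:1 with peptide serially diluted in 0.2% BSA and incubated 48 h at 28 °C. Absorbance was read at 492 nm; MIC is the lowest concentration inhibiting 95% of growth. Triplicate, three biological replicates.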

Candida albicans [4] = experiment: Antifungal activity against Candida albicans cgmcc 2.2086 in presence of FeCl3 by broth dilution method; assay type: functional
Candida albicans [5] = experiment: Antifungal activity against Candida albicans cgmcc 2.2086 in presence of ZnCl2 by broth dilution method; assay type: functional
Escherichia coli [6] = experiment: Bactericidal activity against Escherichia coli ATCC 25922; assay type: functional; details: read-out: MBC99.9
Outline: (§4)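 Wells from the 24 h, 37 °C MHB microdilution plates (bacteria at a final (0.5−1) × 10^5 CFU/mL; peptide diluted in 0.2% BSA) were plated on agar and incubated overnight. MBC is the lowest concentration killing >99.9% of cells. Each test was reproduced at least 3 times.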

Candida albicans [7] = experiment: Antifungal activity against Candida albicans SP3931 after 48 hrs by broth microdilution method; assay type: functional; details: SP3931, 48 h; outline: as §3
Escherichia coli [8] = experiment: Antibacterial activity against Escherichia coli ATCC 25922 after 18 hrs in presence of ZnCl2 by broth dilution method; assay type: functional; details: ATCC 25922, 18 h
Candida albicans [9] = experiment: Antifungal activity against Candida albicans 58288 after 48 hrs by broth microdilution method; assay type: functional; details: Candida albicans, 58288, 48 h; outline: as §3
Staphylococcus aureus [10] = experiment: Antibacterial activity against Staphylococcus aureus ATCC 25923 after 24 hrs; assay type: functional; details: ATCC 25923, 24 h
Outline: (§5)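 Modified NCCLS broth microdilution. Mid-log bacteria at (0.5−1) × 10^5 CFU/mL in MHB were mixed 1:1 with peptide serially diluted in 0.2% BSA and incubated 24 h at 37 °C. Absorbance was read at 492 nm; MIC is the lowest concentration inhibiting 95% of growth. At least 3 repeats.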

Escherichia coli [11] = experiment: Antibacterial activity against Escherichia coli ATCC 25922 after 24 hrs; assay type: functional; details: ATCC 25922, 24 h
Outline: (§6)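 Broth microdilution. Mid-log bacteria in MHB at a final (0.5−1) × 10^5 CFU/mL were mixed with equal volumes of peptide serially diluted in 0.2% BSA. Plates were incubated 24 h at 37 °C and read at A492. MIC is the lowest concentration inhibiting 95% of growth. Each test was repeated at least 3 times.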

Salmonella typhimurium [12] = experiment: Antibacterial activity against Salmonella typhimurium ATCC 14028 after 24 hrs; assay type: functional, Salmonella enterica subsp. enterica serovar Typhimurium; details: Salmonella enterica, ATCC 14028, 24 h; outline: as §6
Candida tropicalis [13] = experiment: Fungicidal activity against Candida tropicalis cgmcc 2.1975 after 96 hrs; assay type: functional; details: cgmcc 2.1975, 96 h, read-out: MFC99.9
Outline: (§7)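 Wells from the 48 h, 28 °C RPMI 1640/MOPS microdilution plates were plated on YM agar and incubated a further 48 h at 28 °C. MFC is the lowest concentration killing at least 99.9% of cells. Run in triplicate with three biological replicates.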

[14] = test system: Staphylococcus epidermidis; experiment: Bactericidal activity against Staphylococcus epidermidis ATCC 12228; assay type: functional; details: read-out: MBC99.9; outline: as §4
Salmonella typhimurium [15] = experiment: Bactericidal activity against Salmonella typhimurium ATCC 14028; assay type: functional, Salmonella enterica subsp. enterica serovar Typhimurium; details: Salmonella enterica, read-out: MBC99.9; outline: as §4
Staphylococcus aureus [16] = experiment: Antibacterial activity against methicillin-resistant Staphylococcus aureus ATCC 4330 after 24 hrs; assay type: functional; details: ATCC 4330, 24 h; outline: as §5
Candida parapsilosis [17] = experiment: Fungicidal activity against Candida parapsilosis cgmcc 2.3989 after 96 hrs; assay type: functional; details: Lodderomyces parapsilosis, cgmcc 2.3989, 96 h; read-out: MFC99.9; outline: as §7
Candida albicans [18] = experiment: Fungicidal activity against Candida albicans SP3876 after 96 hrs; assay type: functional; details: SP3876, 96 h, read-out: MFC99.9; outline: as §1
Escherichia coli [19] = experiment: Antibacterial activity against Escherichia coli ATCC 25922 after 18 hrs in presence of KCl by broth dilution method; assay type: functional; details: ATCC 25922, 18 h
Candida albicans [20] = experiment: Fungicidal activity against fluconazole-resistant Candida albicans 56214 after 96 hrs; assay type: functional; details: Candida albicans, 56214, 96 h; read-out: MFC99.9; outline: as §1
Escherichia coli [21] = experiment: Antibacterial activity against Escherichia coli ATCC 25922 after 18 hrs in presence of CaCl2 by broth dilution method; assay type: functional; details: ATCC 25922, 18 h
Staphylococcus aureus [22] = experiment: Bactericidal activity against Staphylococcus aureus ATCC 29213; assay type: functional; details: read-out: MBC99.9; outline: as §4
Candida albicans [23] = experiment: Fungicidal activity against fluconazole-resistant Candida albicans 17546 after 96 hrs; assay type: functional; details: Candida albicans, 17546, 96 h; read-out: MFC99.9; outline: as §1
[24] = test system: Staphylococcus epidermidis; experiment: Antibacterial activity against Staphylococcus epidermidis ATCC 12228 after 24 hrs; assay type: functional; details: ATCC 12228, 24 h; outline: as §6
Candida albicans [25] = experiment: Antifungal activity against fluconazole-resistant Candida albicans 56452 after 48 hrs by broth microdilution method; assay type: functional; details: Candida albicans, 56452, 48 h; outline: as §3
Candida albicans [26] = experiment: Fungicidal activity against Candida albicans SP3902 after 96 hrs; assay type: functional; details: SP3902, 96 h, read-out: MFC99.9; outline: as §1
Candida albicans [27] = experiment: Antifungal activity against Candida albicans 14936 after 48 hrs by broth microdilution method; assay type: functional; details: Candida albicans, 14936, 48 h; outline: as §3
Escherichia coli [28] = experiment: Bactericidal activity against Escherichia coli 1005; assay type: functional; details: read-out: MBC99.9; outline: as §4
Pichia kudriavzevii = experiment: Fungicidal activity against Candida krusei cgmcc 2.1857 after 96 hrs; assay type: functional; details: cgmcc 2.1857, 96 h, read-out: MFC99.9; outline: as §7
Candida albicans [29] = experiment: Antifungal activity against fluconazole-resistant Candida albicans 17546 after 48 hrs by broth microdilution method; assay type: functional; details: Candida albicans, 17546, 48 h; outline: as §3
Staphylococcus aureus [30] = experiment: Bactericidal activity against methicillin-resistant Staphylococcus aureus ATCC 4330; assay type: functional; details: read-out: MBC99.9
Outline: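 Bacteria at (0.5−1) × 10^5 CFU/mL in MHB were exposed to serially diluted peptide (0.2% BSA) for 24 h at 37 °C, then 50 μL aliquots were plated on agar overnight. MBC is the lowest concentration killing >99.9% of cells. At least 3 repeats.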

Candida parapsilosis [31] = experiment: Antifungal activity against Candida parapsilosis cgmcc 2.3989 after 48 hrs by broth microdilution method; assay type: functional; details: Lodderomyces parapsilosis, cgmcc 2.3989, 48 h; outline: as §2
Candida albicans [32] = experiment: Fungicidal activity against Candida albicans 58288 after 96 hrs; assay type: functional; details: Candida albicans, 58288, 96 h; read-out: MFC99.9; outline: as §1

Substance | MFC (Candida albicans [1]) | MIC95 (Candida tropicalis [2]) | MIC95 (Candida albicans [3]) | MIC (Candida albicans [4]) | MIC (Candida albicans [5]) | MBC (Escherichia coli [6]) | MIC95 (Candida albicans [7]) | MIC (Escherichia coli [8]) | MIC95 (Candida albicans [9]) | MIC95 (Staphylococcus aureus [10]) | MIC95 (Escherichia coli [11]) | MIC95 (Salmonella typhimurium [12]) | MFC (Candida tropicalis [13]) | MBC [14] | MBC (Salmonella typhimurium [15]) | MIC95 (Staphylococcus aureus [16]) | MFC (Candida parapsilosis [17]) | MFC (Candida albicans [18]) | MIC (Escherichia coli [19]) | MFC (Candida albicans [20]) | further results
H-RIIRRIRRIIR-NH2 | 8 µM | 1 µM | 8 µM | 16 µM | 64 µM | 32 µM | 16 µM | 16 µM | 8 µM | 32 µM | 16 µM | 16 µM | 2 µM | 32 µM | 32 µM | 16 µM | > 64 µM | 16 µM | 16 µM | 16 µM | MIC (Escherichia coli [21]): 32 µM; MBC (Staphylococcus aureus [22]): > 64 µM; MFC (Candida albicans [23]): 16 µM; MIC95 [24]: 16 µM; MIC95 (Candida albicans [25]): 8 µM; MFC (Candida albicans [26]): 16 µM; MIC95 (Candida albicans [27]): 8 µM; MBC (Escherichia coli [28]): 8 µM; MFC (Pichia kudriavzevii): 8 µM; MIC95 (Candida albicans [29]): 16 µM; MBC (Staphylococcus aureus [30]): 16 µM; MIC95 (Candida parapsilosis [31]): > 64 µM; MFC (Candida albicans [32]): 16 µM
H-RIRIIIRIR-NH2 | 2 µM | 2 µM | 1 µM | 4 µM | 4 µM | 8 µM | 4 µM | 8 µM | 2 µM | 4 µM | 8 µM | 4 µM | 4 µM | 8 µM | 8 µM | 4 µM | 16 µM | 1 µM | 8 µM | 4 µM | MIC (Escherichia coli [21]): 16 µM; MBC (Staphylococcus aureus [22]): 8 µM; MFC (Candida albicans [23]): 2 µM; MIC95 [24]: 4 µM; MIC95 (Candida albicans [25]): 4 µM; MFC (Candida albicans [26]): 2 µM; MIC95 (Candida albicans [27]): 2 µM; MBC (Escherichia coli [28]): 8 µM; MFC (Pichia kudriavzevii): 4 µM; MIC95 (Candida albicans [29]): 2 µM; MBC (Staphylococcus aureus [30]): 4 µM; MIC95 (Candida parapsilosis [31]): 8 µM; MFC (Candida albicans [32]): 4 µM
H-RLLRRLRRLLR-NH2 | 8 µM | 2 µM | 4 µM | 8 µM | 8 µM | 16 µM | 8 µM | 8 µM | 4 µM | 8 µM | 4 µM | 8 µM | 4 µM | 4 µM | 16 µM | 8 µM | 16 µM | 8 µM | 4 µM | 16 µM | MIC (Escherichia coli [21]): 8 µM; MBC (Staphylococcus aureus [22]): 16 µM; MFC (Candida albicans [23]): 16 µM; MIC95 [24]: 4 µM; MIC95 (Candida albicans [25]): 8 µM; MFC (Candida albicans [26]): 8 µM; MIC95 (Candida albicans [27]): 8 µM; MBC (Escherichia coli [28]): 4 µM; MFC (Pichia kudriavzevii): 8 µM; MIC95 (Candida albicans [29]): 8 µM; MBC (Staphylococcus aureus [30]): 16 µM; MIC95 (Candida parapsilosis [31]): 8 µM; MFC (Candida albicans [32]): 16 µM
